The list is not random: actives were taken first. Their share in the collection is about 4.1%.
KCNK3 inh – human KCNK3 channel inhibition, primary screen | CHO-KCNK3 thallium flux, FluxOR fluorescence; stronger effect = lower value | B-score at 10 µM | 340,000 compounds, 0.84% hits;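 active = B-score under library mean minus 4 SD, starting fluorescence ratio at most library mean plus 5 SD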;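 also: more negative B-score means stronger inhibition of thallium flux through KCNK3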
KCNK9 inh – blocks the human KCNK9 two-pore domain potassium channel; B-score at 10 µM; AID 488922; Q9NPC2; 310,000 compounds, 1.2% hits; HEK293 KCNK9, FluxOR thallium flux fluorescence; stronger effect = lower value;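 active = ratio B-score over 3 SD below the library mean, with starting fluorescence within 5 SD of its mean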;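 also: negative B-score means less thallium flux so channel inhibition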
KCNQ1 pot – potentiators or activators of human KCNQ1 potassium channel. CHO-K1 KCNQ1, thallium flux FluxOR fluorescence; stronger effect = higher value. B-score at 10 µM. 310,000 compounds, 0.35% hits. AID 2648;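 active = fluorescence ratio B-score, a plate-corrected score, at least three library SD, with initial intensity B-score within 5 SD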
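Assay system: CHO-K1 cells stably expressing KCNQ1; Medium: assay buffer with matched DMSO; Also added: K+/Tl+ depolarizing stimulus; Dosing: single dose; Timing: dye 90 min, compound 20 min, room temperature; Measured by: kinetic FluxOR thallium fluorescence, 10-s 1-Hz baseline, 110-s post-stimulus read; Read-out: peak-minus-minimum fluorescence over initial fluorescence, negative-control normalized, B-scored.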
KCNQ1 inh – inhibitors of human KCNQ1 potassium channel. P51787. CHO-K1 KCNQ1, FluxOR thallium flux fluorescence; stronger effect = higher value. B-score at 10 µM. 310,000 compounds, 1.3% hits. AID 2642;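 active = compounds whose thallium flux B-score, printed positive for inhibition, exceeds three library SD while starting fluorescence stays within three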;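 also: channel opened by potassium depolarization with thallium stimulus after 20 min compound exposure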
hERG rescue – shields human hERG channel from block by proarrhythmic agents; Q12809; CHO-hERG, FluxOR thallium flux, dofetilide IC70 present; activation (rescue from dofetilide block), less the hit threshold, % at 10 µM; 310,000 compounds, 0.51% hits;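 active = activation above the mean of controls blocked by dofetilide plus 5 SD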;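 also: thallium influx through hERG after potassium depolarization seen as dye fluorescence rise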
KCC2 mod – KCC2 (human) Cl- transport modulation; Q9H2X9; KCC2 cells, thallium flux FluoZin-2 fluorescence; B-score of Tl+ flux slope (higher = more flux/activation; lower = inhibition) at 10 µM; 190,000 compounds, 2.2% hits; AID 1456;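 active = thallium flux slope and its plate-corrected score both differing from the plate sample mean at a set confidence after two filtering rounds, in either direction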;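 also: slope of fluorescence scaled to starting intensity during 10 to 20 s after thallium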
KCNQ1 block val – human KCNQ1 channel inhibition, validation assay; shares compounds with KCNQ1 inh; KCNQ1 cell line, FluxOR thallium flux fluorescence; inhibition, % at 10 µM; 1,600 compounds, 93% hits; AID 588353;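 active = primary screen active, with duplicate mean exceeding buffer control mean plus 3 SD of buffer wells, cut at about 28% in these data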;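 also: 0% = buffer control ratio and 100% = XE991 inhibitor control ratio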
CHO Tl flux – activity in parental CHO cells lacking KCNQ1; shares compounds with KCNQ1 inh; parental CHO-K1, FluxOR thallium flux fluorescence ratio; stronger effect = lower value; zero means no signal rise above baseline; fluorescence ratio (Tl flux) at 10 µM; 1,600 compounds, 21% hits;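 active = mean of duplicate thallium-flux fluorescence ratios in parental host cells more than 5 SD below the buffer control mean, cut at about 0.38 in these data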;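 also: ratio is peak minus minimum fluorescence divided by baseline fluorescence; actives read low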
KCNQ2 inh – KCNQ1 inhibitor that also blocks rat KCNQ2 channel; shares compounds with KCNQ1 inh; KCNQ2 cells, FluxOR thallium flux fluorescence; inhibition, % at 10 µM; 1,600 compounds, 71% hits; AID 651746;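 active = mean percent inhibition of the KCNQ2 thallium signal more than 5 SD above the buffer-only control wells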;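 also: KCNQ2 expressed in CHO cells; 0% = buffer control wells and 100% = XE-991 inhibitor control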
KCNQ1 KCNE1 spec – KCNQ1 inhibitor that also blocks human KCNQ1/KCNE1 channel. shares compounds with KCNQ1 inh. KCNQ1/KCNE1 cells, FluxOR thallium flux fluorescence. inhibition, % at 10 µM. 1,600 compounds, 77% hits. AID 652147;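 active = mean percent inhibition of duplicate wells above the buffer-only control mean plus 3 SD of those controls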;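 also: 0% = buffer only wells and 100% = XE-991 inhibitor control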
KCNK9 block conf – confirmation of human KCNK9 potassium channel inhibitors; shares compounds with KCNK9 inh; HEK293 KCNK9 cells, FluxOR thallium flux fluorescence; inhibition, % at 10 µM; 4,900 compounds, 43% hits; AID 492992;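 active = thallium signal inhibited by more than 5 SD of the compound-free buffer control wells, on both duplicate plates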;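 also: 0% = assay buffer control wells without compound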
Kir2-1 spec – selectivity of KCNK9 modulators against mouse Kir2.1 | 4,900 compounds, 4% hits | inhibition, % at 10 µM | Kir2.1 cells, FluxOR thallium flux fluorescence | shares compounds with KCNK9 inh | AID 492993;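 active = thallium signal drop more than 5 SD beyond the mean of the no-compound control wells, seen in both duplicate plates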;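 also: signal is fluorescence rise after thallium addition divided by baseline fluorescence; plate controls were assay buffer only for no effect and full block by chlorpromazine control for full effect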
HEK293 Tl ctr – non-induced cell nonspecific activity of KCNK9 modulators; shares compounds with KCNK9 inh; non-induced KCNK9-HEK293, FluxOR thallium flux; inhibition, % at 10 µM; 4,900 compounds, 40% hits;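 active = thallium signal drop beyond 5 SD of the untreated control mean, on both duplicate plates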;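 also: plate controls were buffer only IC0 wells for no effect and SID17386958 at its maximal inhibitory level for full effect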
KCNK3 inh conf – confirmation of human KCNK3 two-pore domain potassium channel inhibitors | CHO-KCNK3 thallium flux, FluxOR fluorescence; 0% buffer, 100% carvedilol maximal block | AID 651638 | ratio percent of control, % at 10 µM | shares compounds with KCNK3 inh | 2,400 compounds, 99% hits;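 active = ratio percent of control, averaged over triplicates, above buffer control mean plus 5 SD, cut at about 64% in these data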;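 also: ratio is the fluorescence rise from min to max over baseline after thallium stimulus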
KCNK3 noninduced – activity in cells without induced KCNK3 expression; shares compounds with KCNK3 inh; non-induced KCNK3 parental cells, FluxOR thallium flux; stronger effect = lower value; 2,400 compounds, 40% hits; AID 651747; thallium flux ratio (lower = more inhibition) at 10 µM;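 active = thallium flux ratio, averaged over three wells, more than 5 SD below the buffer control mean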;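 also: host cells are CHO cells without KCNK3 induction; ratio is peak minus trough fluorescence over baseline then normalized to buffer controls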
* marks the source's active call; other numbers are inactive results; i = inactive; . = no result shown; + = active, no number.

SMILES	KCNK3 inh	KCNK9 inh	KCNQ1 pot	KCNQ1 inh	hERG rescue	KCC2 mod	KCNK9 block conf	Kir2-1 spec	HEK293 Tl ctr	others
CCN(c1ccccc1)c1nc(C#N)nc(N(CC)c2ccccc2)n1	-11*	i	i	7*	-10	.	i	i	i	KCNQ1 block val=106*;CHO Tl flux=0.37*;KCNQ2 inh=112%*;KCNQ1 KCNE1 spec=80%*;KCNK3 inh conf=102*;KCNK3 noninduced=i
N#CC1=C(N)NC(SCc2ccc(Br)cc2)=C(C#N)C12CCCCC2	-12*	-6.8*	i	18*	-13	-1.3	.	.	.	KCNQ1 block val=140*;CHO Tl flux=0.31*;KCNQ2 inh=115%*;KCNQ1 KCNE1 spec=159%*;KCNK3 inh conf=126*;KCNK3 noninduced=0.13*
Cc1ccnn1-c1ccc(C(=O)OCC(=O)Nc2ccc(F)cc2)cc1	i	.	.	.	.	.	.	.	.
COc1ccc(Cn2c(=S)[nH]c3cc(OC)c(OC)cc3c2=O)cc1	i	i	i	i	-4	5.6	.	.	.
CCCSc1nsc(NC(=O)C(c2ccccc2)c2ccccc2)n1	-9*	-8.8*	i	6*	-6	-0.00068	55%*	i	42%*	KCNK3 inh conf=132*;KCNK3 noninduced=0.12*
CCN(CC)CCNC(C(=O)Nc1ccc([N+](=O)[O-])cc1Br)c1ccccc1 (stereo not drawn)	i	i	i	i	-13	0.14	.	.	.
OCC[C@H]1C[C@H](O)[C@@H](O)[C@@]2(CCc3ccccc3O2)O1	i	.	.	.	.	.	.	.	.
Cc1ccc([N+](=O)[O-])cc1N=Nc1c(C)[nH]n(C(N)=S)c1=O	i	i	i	i	-4	.	.	.	.
CCC(NC(=O)c1cccc(Cn2nc(C)c([N+](=O)[O-])c2C)c1)c1ccc(C(C)C)cc1 (stereo not drawn)	i	i	i	i	-8	-1.8	i	i	i
COc1ccc(S(=O)(=O)n2nc(OC(=O)c3ccccc3)cc2N)cc1	i	i	i	i	-12	.	.	.	.
CC(NC(=O)Nc1ccc(Cl)cc1)c1ccccc1 (stereo not drawn)	i	i	i	i	-8	.	.	.	.
Cn1c(=O)c2c(nc(SCCN3CCOCC3)n2C)n(C)c1=O	i	i	i	i	-3	.	.	.	.
